{
  "source": "ChEMBL document CHEMBL4665863",
  "about": "(Bioorg Med Chem, 2020)",
  "key": {"Staphylococcus aureus [1]": {"test_system": "Staphylococcus aureus", "test": "Potency index, ratio of linezolid MIC to test compound MIC for antibacterial activity against penicillin-resistant Staphylococcus aureus incubated for 24 hrs by CLSI-based broth microdilution method", "type": "functional"}, "Staphylococcus aureus [2]": {"test_system": "Staphylococcus aureus", "test": "Potency index, ratio of PC190723 MIC to test compound MIC for antibacterial activity against penicillin-resistant Staphylococcus aureus incubated for 24 hrs by CLSI-based broth microdilution method", "type": "functional"}, "Staphylococcus aureus [3]": {"test_system": "Staphylococcus aureus", "test": "Potency index, ratio of linezolid MIC to test compound MIC for antibacterial activity against methicillin-resistant Staphylococcus aureus ATCC43300 incubated for 24 hrs by CLSI-based broth microdilution method", "type": "functional"}, "Staphylococcus aureus [4]": {"test_system": "Staphylococcus aureus", "test": "Potency index, ratio of ciprofloxacin MIC to test compound MIC for antibacterial activity against methicillin-resistant Staphylococcus aureus ATCC43300 incubated for 24 hrs by CLSI-based broth microdilution method", "type": "functional"}, "Staphylococcus aureus [5]": {"test_system": "Staphylococcus aureus", "test": "Potency index, ratio of PC190723 MIC to test compound MIC for antibacterial activity against methicillin-resistant Staphylococcus aureus ATCC43300 incubated for 24 hrs by CLSI-based broth microdilution method", "type": "functional"}, "Staphylococcus aureus [6]": {"test_system": "Staphylococcus aureus", "test": "Bactericidal activity against Staphylococcus aureus clinical isolate assessed as reduction in number of colony forming units at 4XMIC incubated for 9 hrs by Time-kill assay", "type": "functional"}, "HeLa": {"test_system": "HeLa", "test": "Cytotoxicity against human Hela cells assessed as reduction in cell viability incubated for 48 hrs by MTT assay", "type": "cell-based", "in_short": "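HeLa (human cervical cancer) cells were exposed continuously for 48 h, and viability was read by MTT.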"}, "Staphylococcus aureus [7]": {"test_system": "Staphylococcus aureus", "test": "In-vivo antibacterial activity against Staphylococcus aureus infected in KM mouse model assessed as reduction in bacterial load in blood at 10 mg/kg, iv administered thrice daily and measured after 48 hrs", "type": "functional, organism-based", "in_short": "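Groups of four KM mice (average 20 g) were infected i.v. with 8.5 × 10⁸ CFU of a clinical S. aureus isolate resistant to CIP and ERY, in 0.15 mL saline. Treatment was 10 mg/kg i.v. three times daily. Vehicle was 2% DMAC, 30% PEG400/PG (1:1) and 5% HPβCD in water; vehicle and LIN arms were included. At 48 h, retro-orbital blood (0.1 mL) was plated on TSA for CFU counts.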"}, "Bacillus subtilis [8]": {"test_system": "Bacillus subtilis", "test": "Inhibition of ftsZ in Bacillus subtilis assessed as increase in enzyme polymerization kinetics at 5 ug/ml measured for 30 mins by microtiter plate-based light scattering assay", "settings": "dose 5.0 µg/ml", "in_short": "(§1)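 Purified recombinant B. subtilis FtsZ was used. Polymerization was followed as light scattering in microtiter plates, read as time-dependent absorbance at 340 nm at several compound concentrations. Vehicle, CIP and LIN served as controls.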"}, "Bacillus subtilis [9]": {"test_system": "Bacillus subtilis", "test": "Inhibition of FtsZ in Bacillus subtilis ATCC9372 assessed as inhibition of bacterial cell elongation by measuring bacterial cell length at 0.25 ug/ml incubated for 18 hrs by phase contrast microscopic analysis (reference value: 2.28 +/- 0.29 um)", "settings": "dose 0.25 µg/ml", "in_short": "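Compound at 0.25 μg/mL, compared with untreated cells, imaged by microscopy. For B. subtilis ATCC9372, cell length was measured (n = 15). For S. aureus ATCC CI, cell diameter was measured (n = 15). Mean and SD were reported.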"}, "Staphylococcus aureus [10]": {"test_system": "Staphylococcus aureus", "test": "Bactericidal activity against Staphylococcus aureus clinical isolate assessed as reduction in number of colony forming units at 1XMIC incubated for 24 hrs by Time-kill assay", "type": "functional"}, "Staphylococcus aureus [11]": {"test_system": "Staphylococcus aureus", "test": "Bactericidal activity against Staphylococcus aureus clinical isolate assessed as reduction in number of colony forming units at 2XMIC incubated for 12 hrs by Time-kill assay", "type": "functional"}, "Staphylococcus aureus [12]": {"test_system": "Staphylococcus aureus", "test": "Bactericidal activity against Staphylococcus aureus clinical isolate assessed as reduction in number of colony forming units at 0.5 times MIC incubated for 24 hrs by Time-kill assay", "type": "functional, organism-based"}, "Staphylococcus aureus [13]": {"test_system": "Staphylococcus aureus", "test": "Bacteriostatic activity against Staphylococcus aureus clinical isolate assessed as ratio of MBC to MIC", "type": "functional"}, "Staphylococcus aureus [14]": {"test_system": "Staphylococcus aureus", "test": "Bacteriostatic activity against penicillin-resistant Staphylococcus aureus assessed as ratio of MBC to MIC", "type": "functional"}, "Staphylococcus aureus [15]": {"test_system": "Staphylococcus aureus", "test": "Bacteriostatic activity against methicillin-resistant Staphylococcus aureus ATCC43300 assessed as ratio of MBC to MIC", "type": "functional"}, "Staphylococcus aureus [16]": {"test_system": "Staphylococcus aureus", "test": "Bacteriostatic activity against Staphylococcus aureus ATCC25923 assessed as ratio of MBC to MIC", "type": "functional"}, "Staphylococcus aureus [17]": {"test_system": "Staphylococcus aureus", "test": "Bactericidal activity against Staphylococcus aureus clinical isolate assessed as reduction in number of colony forming units incubated for 24 hrs followed by re-plating and reincubation on tryptic soy agar plate for 24 hrs", "type": "functional"}, "Staphylococcus aureus [18]": {"test_system": "Staphylococcus aureus", "test": "Bactericidal activity against penicillin-resistant Staphylococcus aureus assessed as reduction in number of colony forming units incubated for 24 hrs followed by re-plating and reincubation on tryptic soy agar plate for 24 hrs", "type": "functional"}, "Staphylococcus aureus [19]": {"test_system": "Staphylococcus aureus", "test": "Bactericidal activity against methicillin-resistant Staphylococcus aureus ATCC43300 assessed as reduction in number of colony forming units incubated for 24 hrs followed by re-plating and reincubation on tryptic soy agar plate for 24 hrs", "type": "functional"}, "Staphylococcus aureus [20]": {"test_system": "Staphylococcus aureus", "test": "Bactericidal activity against Staphylococcus aureus ATCC25923 assessed as reduction in number of colony forming units incubated for 24 hrs followed by re-plating and reincubation on tryptic soy agar plate for 24 hrs", "type": "functional"}, "Bacillus subtilis [21]": {"test_system": "Bacillus subtilis", "test": "Inhibition of ftsZ in Bacillus subtilis assessed as increase in enzyme polymerization kinetics measured for 30 mins by microtiter plate-based light scattering assay", "in_short": "as §1"}, "Pseudomonas aeruginosa": {"test_system": "Pseudomonas aeruginosa", "test": "Antibacterial activity against Pseudomonas aeruginosa ATCC27853 incubated for 24 hrs by CLSI-based broth microdilution method", "type": "functional"}, "Escherichia coli": {"test_system": "Escherichia coli", "test": "Antibacterial activity against Escherichia coli ATCC25922 incubated for 24 hrs by CLSI-based broth microdilution method", "type": "functional", "settings": "ATCC 25922"}, "Staphylococcus aureus [22]": {"test_system": "Staphylococcus aureus", "test": "Antibacterial activity against Staphylococcus aureus clinical isolate incubated for 24 hrs by CLSI-based broth microdilution method", "type": "functional"}, "Staphylococcus aureus [23]": {"test_system": "Staphylococcus aureus", "test": "Antibacterial activity against penicillin-resistant Staphylococcus aureus incubated for 24 hrs by CLSI-based broth microdilution method", "type": "functional"}, "Bacillus pumilus": {"test_system": "Bacillus pumilus", "test": "Antibacterial activity against Bacillus pumilus CMCC63202 incubated for 24 hrs by CLSI-based broth microdilution method", "type": "functional"}, "Staphylococcus aureus [24]": {"test_system": "Staphylococcus aureus", "test": "Antibacterial activity against Staphylococcus aureus ATCC25923 incubated for 24 hrs by CLSI-based broth microdilution method", "type": "functional"}, "Staphylococcus aureus [25]": {"test_system": "Staphylococcus aureus", "test": "Antibacterial activity against methicillin-resistant Staphylococcus aureus ATCC43300 incubated for 24 hrs by CLSI-based broth microdilution method", "type": "functional"}, "Bacillus subtilis [26]": {"test_system": "Bacillus subtilis", "test": "Antibacterial activity against Bacillus subtilis ATCC9372 incubated for 24 hrs by CLSI-based broth microdilution method", "type": "functional"}, "Staphylococcus aureus [27]": {"test_system": "Staphylococcus aureus", "test": "Inhibition of FtsZ in Staphylococcus aureus clinical isolate assessed as inhibition of bacterial cell elongation by measuring bacterial cell diameter at 0.25 ug/ml incubated for 18 hrs by phase contrast microscopic analysis (reference value: 0.79 +/- 0.05 um)", "settings": "dose 0.25 µg/ml"}},
  "note": "The source made the active and inactive calls. No cut-off for these calls is given here.",
  "data": [
    {"compound": "CCCCc1ccc(C2=NOC(COc3ccc(F)c(C(N)=O)c3F)C2)cc1", "note": "(stereo unspecified)", "values": [
      {"measurement": "Ratio", "setting": "Staphylococcus aureus [1]", "value": 2},
      {"measurement": "Ratio", "setting": "Staphylococcus aureus [2]", "value": 2},
      {"measurement": "Ratio", "setting": "Staphylococcus aureus [3]", "value": 8},
      {"measurement": "Ratio", "setting": "Staphylococcus aureus [4]", "value": 64},
      {"measurement": "Ratio", "setting": "Staphylococcus aureus [5]", "value": 4},
      {"measurement": "Activity", "setting": "Staphylococcus aureus [6]", "value": "<1 10^3CFU/ml"},
      {"measurement": "IC50", "setting": "HeLa", "value": "> 64", "unit": "µg/mL"},
      {"measurement": "Activity", "setting": "Staphylococcus aureus [7]", "value": "Active"},
      {"measurement": "FtsZ polymerization increase (active/inactive call)", "setting": "Bacillus subtilis [8]", "value": "Active"},
      {"measurement": "cell length", "setting": "Bacillus subtilis [9]", "value": 29.3, "unit": "µm"},
      {"measurement": "Activity", "setting": "Staphylococcus aureus [10]", "value": "<1 10^3CFU/ml"},
      {"measurement": "Activity", "setting": "Staphylococcus aureus [11]", "value": "<1 10^3CFU/ml"},
      {"measurement": "Activity", "setting": "Staphylococcus aureus [12]", "value": "Active"},
      {"measurement": "Ratio", "setting": "Staphylococcus aureus [13]", "value": 1},
      {"measurement": "Ratio", "setting": "Staphylococcus aureus [14]", "value": 2},
      {"measurement": "Ratio", "setting": "Staphylococcus aureus [15]", "value": 2},
      {"measurement": "Ratio", "setting": "Staphylococcus aureus [16]", "value": 1},
      {"measurement": "MBC", "setting": "Staphylococcus aureus [17]", "value": 0.5, "unit": "µg/mL"},
      {"measurement": "MBC", "setting": "Staphylococcus aureus [18]", "value": 1, "unit": "µg/mL"},
      {"measurement": "MBC", "setting": "Staphylococcus aureus [19]", "value": 0.5, "unit": "µg/mL"},
      {"measurement": "MBC", "setting": "Staphylococcus aureus [20]", "value": 0.5, "unit": "µg/mL"},
      {"measurement": "inhibition", "setting": "Bacillus subtilis [21]", "value": "Dose-dependent effect"},
      {"measurement": "MIC", "setting": "Pseudomonas aeruginosa", "value": "> 64", "unit": "µg/mL"},
      {"measurement": "MIC", "setting": "Escherichia coli", "value": "> 64", "unit": "µg/mL"},
      {"measurement": "MIC", "setting": "Staphylococcus aureus [22]", "value": 0.5, "unit": "µg/mL"},
      {"measurement": "MIC", "setting": "Staphylococcus aureus [23]", "value": 0.5, "unit": "µg/mL"},
      {"measurement": "MIC", "setting": "Bacillus pumilus", "value": "≤ 0.125", "unit": "µg/mL"},
      {"measurement": "MIC", "setting": "Staphylococcus aureus [24]", "value": 0.5, "unit": "µg/mL"},
      {"measurement": "MIC", "setting": "Staphylococcus aureus [25]", "value": 0.25, "unit": "µg/mL"},
      {"measurement": "MIC", "setting": "Bacillus subtilis [26]", "value": 0.5, "unit": "µg/mL"},
      {"measurement": "cell diameter", "setting": "Staphylococcus aureus [27]", "value": 2.41, "unit": "µm"}
    ]}
  ]
}
